Test results taken from ChEMBL document CHEMBL4130477, “Metabolites from the Plant Endophytic Fungus Aspergillus sp. CPCC 400735 and Their Anti-HIV Activities” (J Nat Prod, 2017).
The source made the active and inactive calls. The calls are words filed in the database; no cut-off is given here.

Legend:
[1] = tested on: Human immunodeficiency virus 1; test: Antiviral activity against VSV-G pseudotyped HIV1 infected in human SupT1 cells at 100 uM after 48 hrs by luciferase reporter gene assay relative to control; assay type: functional; conditions: for inhibition at 100 µM: Human immunodeficiency virus 1, SUP-T1, 48 h
In short: (§1)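 VSV-G pseudotyped HIV-1 (pNL-Luc-E plus pHIT/G) was made by […] (2 × 105), harvested at 48 h through a 0.45 μm filter, and quantified by p24 ELISA. […] Compounds were screened at 100 μM; IC50 was determined for those above 60% inhibition.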

[2] = tested on: Human immunodeficiency virus 1; test: Antiviral activity against VSV-G pseudotyped HIV1 infected in human SupT1 cells after 48 hrs by luciferase reporter gene assay; assay type: functional, organism-based; conditions: Human immunodeficiency virus 1, SUP-T1, 48 h; in short: as §1
[3] = Cytotoxicity against human SupT1 cells assessed as decrease in cell viability after 48 hrs by CCK-8 assay; assay type: cell-based, SUP-T1

`COC(=O)[C@@]1(Cc2ccc(O)c(C[C@@H](O)C(C)(C)O)c2)OC(=O)C(OC)=C1c1ccc(O)cc1` showed an inhibition at 100 µM [1] of 64.3%, an IC50 [2] of 82.3 µM and a CC50 at 48 h [3] of 94.3 µM.
Compound `CC1=C(C)[C@H]2[C@H](Cc3ccccc3)NC(=O)[C@@]2(O)[C@@H](/C=C/C[C@H](C)C(=O)[C@H](C)O)[C@@H]1O` [CYTOCHALASIN Z13] has an inhibition at 100 µM [1] of 44.9%.
With `COC(=O)[C@]1(Cc2ccc(O)cc2)OC(=O)C(O)=C1c1ccc(O)cc1` the inhibition at 100 µM [1] was 60.8%, the IC50 [2] was 84.5 µM and the CC50 at 48 h [3] was > 100 µM.
In the case of `COC(=O)[C@@]1(Cc2ccc(O)c(C[C@H](O)C(C)(C)O)c2)OC(=O)C(OC)=C1c1ccc(O)cc1`, the inhibition at 100 µM [1] is reported as 73.4%, the IC50 [2] is reported as 67.2 µM and the CC50 at 48 h [3] is reported as > 100 µM.
In the case of `C=C1[C@@H](C)[C@H]2[C@H](Cc3ccccc3)NC(=O)[C@]23OC(=O)/C=C/[C@H](C)[C@H](O)[C@@H](C)C/C=C/[C@H]3[C@@H]1O`, the inhibition at 100 µM [1] is reported as 100%, the IC50 [2] is reported as 25.8 µM and the CC50 at 48 h [3] is reported as 95.1 µM.
In the case of `CC(C)=CCC/C(=C/CC/C(C)=C/CC/C(C)=C/C[C@]1(O)C(=O)c2c(O)cc(C)c3c(O)c(C)c(O)c(c23)C1=O)CO`, the inhibition at 100 µM [1] is reported as 100%, the IC50 [2] is reported as 4.5 µM and the CC50 at 48 h [3] is reported as > 100 µM.
For `COc1cc(/C=C2\OC(=O)C(c3ccc(O)cc3)=C2O)cc(O)c1O`, the inhibition at 100 µM [1] was 69.8%, the IC50 [2] was 78.3 µM and the CC50 at 48 h [3] was > 100 µM.
In the case of `COc1cc(/C=C2\OC(=O)C(c3ccc(O)cc3)=C2O)cc(OC)c1O`, the inhibition at 100 µM [1] is reported as 52.3%, the IC50 [2] is reported as 43.7 µM and the CC50 at 48 h [3] is reported as > 100 µM.
With `Cc1c(O)c(O)c(O)c2c1COC2` the inhibition at 100 µM [1] was 90.8%, the IC50 [2] was 49.3 µM and the CC50 at 48 h [3] was 91.4 µM.
With `O=C1O/C(=C\c2ccc(O)c(O)c2)C(O)=C1c1ccc(O)cc1` the inhibition at 100 µM [1] was 72.3%, the IC50 [2] was 40 µM and the CC50 at 48 h [3] was > 100 µM.
With `CC1=C(C)[C@H]2[C@H](Cc3ccccc3)NC(=O)[C@]23OC(=O)C/C=C(/C)C(=O)[C@@H](C)C/C=C/[C@H]3[C@@H]1O` the inhibition at 100 µM [1] was 79.5%, the IC50 [2] was 28.9 µM and the CC50 at 48 h [3] was 70.8 µM.
With `COC(OC)C1CCC(C(C)(C)O)OC1CC/C(C)=C/CC/C(C)=C/C[C@]1(O)C(=O)c2c(O)cc(C)c3c(O)c(C)c(O)c(c23)C1=O` (stereo partly drawn) the inhibition at 100 µM [1] was 99.8%, the IC50 [2] was 2.4 µM and the CC50 at 48 h [3] was > 100 µM.
In the case of `C[C@H]1/C=C/OC(=O)O[C@@]23C(=O)N[C@@H](Cc4ccccc4)[C@@H]2[C@H](C)[C@@]2(C)OC2[C@@H]3/C=C/C[C@H](C)C1=O` (stereo partly drawn), the inhibition at 100 µM [1] is reported as 54.3%.
In the case of `O=C1O/C(=C\c2ccc(O)cc2)C(O)=C1c1ccc(O)cc1`, the inhibition [1] is reported as “inactive”.
In the case of `COc1cc(/C=C2\OC(=O)C(c3ccc(O)cc3)=C2O)ccc1O`, the inhibition [1] is reported as “inactive”.
With `COC(=O)c1cc(O)cc(OC)c1Oc1cc(C)cc(O)c1C(=O)O` [ASTERRIC ACID] the inhibition at 100 µM [1] was 8.53%.
With `C/C(=C\CC/C(C)=C/C[C@]1(O)C(=O)c2c(O)cc(C)c3c(O)c(C)c(O)c(c23)C1=O)CC/C=C(\CO)CC[C@@H](O)C(C)(C)O` the inhibition at 100 µM [1] was 98.6%, the IC50 [2] was 22.1 µM and the CC50 at 48 h [3] was > 100 µM.
`COC(=O)[C@@]1(Cc2ccc3c(c2)C[C@H](O)C(C)(C)O3)OC(=O)C(OC)=C1c1ccc(O)cc1` gave an inhibition at 100 µM [1] of 84.8%, an IC50 [2] of 48 µM and a CC50 at 48 h [3] of 93 µM.
In the case of `COC(=O)c1cc(O)cc(OC)c1C(=O)c1c(O)c(Cl)c(C)c(Cl)c1O` [DIHYDROGEODIN], the inhibition at 100 µM [1] is reported as 91.1%, the IC50 [2] is reported as 56.3 µM and the CC50 at 48 h [3] is reported as > 100 µM.
With `COC(=O)[C@]1(Cc2ccc(O)cc2)OC(=O)C(OC)=C1c1ccc(O)cc1` the inhibition at 100 µM [1] was 68.7%, the IC50 [2] was 74.8 µM and the CC50 at 48 h [3] was > 100 µM.
Compound `COC(=O)c1cc(O)cc(OC)c1C(=O)c1c(O)cc(C)cc1O` [SULOCHRIN] has an inhibition at 100 µM [1] of 53.8%.
In the case of `CC1=C(C)[C@H]2[C@H](Cc3ccccc3)NC(=O)[C@]23OC(=O)/C=C/[C@@](C)(O)C[C@@H](C)C/C=C/[C@H]3[C@@H]1O` [CYTOCHALASIN Z9], the inhibition at 100 µM [1] is reported as 98.7%, the IC50 [2] is reported as 14.4 µM and the CC50 at 48 h [3] is reported as > 100 µM.
In the case of `O=C1O/C(=C\c2ccc(O)cc2)C(O)=C1c1ccc(O)c(O)c1`, the inhibition at 100 µM [1] is reported as 74.8%, the IC50 [2] is reported as 72.4 µM and the CC50 at 48 h [3] is reported as > 100 µM.
In the case of `Nc1ccn([C@@H]2CS[C@H](CO)O2)c(=O)n1` [LAMIVUDINE], the IC50 [2] is reported as 0.1 µM.
In the case of `Cc1c(O)c(O)c(O)c(C=O)c1-c1cc2c(C=O)c(C)c(O)c(O)c2o1`, the inhibition at 100 µM [1] is reported as 94.7%, the IC50 [2] is reported as 20.2 µM and the CC50 at 48 h [3] is reported as > 100 µM.
`COC1=C(c2ccc(O)cc2)[C@@H](Cc2ccc(O)cc2)OC1=O` gave an inhibition at 100 µM [1] of 72.8%, an IC50 [2] of 68.7 µM and a CC50 at 48 h [3] of 96.5 µM.
In the case of `Cc1c(O)c(O)c2c(c1C=O)[C@@H]1O[C@H](O2)c2c(C)c(O)c(O)c(O)c2C1=O`, the inhibition at 100 µM [1] is reported as 99.9%, the IC50 [2] is reported as 6.6 µM and the CC50 at 48 h [3] is reported as > 100 µM.
In the case of `C/C(=C\CC/C(C)=C/C[C@]1(O)C(=O)c2c(O)cc(C)c3c(O)c(C)c(O)c(c23)C1=O)CC/C=C(\CC[C@@H](O)C(C)(C)O)C(=O)O`, the inhibition at 100 µM [1] is reported as 96.8%, the IC50 [2] is reported as 32.6 µM and the CC50 at 48 h [3] is reported as 78.6 µM.
In the case of `COC(=O)c1cc(O)cc(OC)c1Oc1c(Cl)c(C)c(Cl)c(O)c1C(=O)O`, the inhibition [1] is reported as “inactive”.
For `C/C(=C\CC/C(C)=C/C[C@]1(O)C(=O)c2c(O)cc(C)c3c(O)c(C)c(O)c(c23)C1=O)CC/C=C(/CC[C@@H](O)C(C)(C)O)C(=O)O`, the inhibition at 100 µM [1] was 48.1%.
For `CC1=C(C)[C@H]2[C@H](Cc3ccccc3)NC(=O)[C@]23OC(=O)/C=C/[C@H](C)[C@H](O)[C@@H](C)C/C=C/[C@H]3[C@@H]1O`, the inhibition at 100 µM [1] was 100%, the IC50 [2] was 9.2 µM and the CC50 at 48 h [3] was > 100 µM.
In the case of `C/C1=C\CC(=O)O[C@@]23C(=O)N[C@@H](Cc4ccccc4)[C@@H]2[C@H](C)[C@@]2(C)O[C@H]2[C@@H]3/C=C/C[C@H](C)C1=O`, the inhibition at 100 µM [1] is reported as 81.5%, the IC50 [2] is reported as 41.6 µM and the CC50 at 48 h [3] is reported as 98.6 µM.
For `O=C1O[C@H](Cc2ccc(O)cc2)C(c2ccc(O)cc2)=C1O`, the inhibition at 100 µM [1] was 62.2%, the IC50 [2] was 54.2 µM and the CC50 at 48 h [3] was > 100 µM.
`COc1cc(O)cc(C(=O)O)c1Oc1cc(C)cc(O)c1C(=O)O` gave an inhibition at 100 µM [1] of 25.5%.
For `O=C1Nc2ccc(Cl)cc2[C@@](C#CC2CC2)(C(F)(F)F)O1` [EFAVIRENZ], the IC50 [2] was 0.0004 µM.
